Test results as given in ChEMBL document CHEMBL3627695, “1-Benzyl-2-methyl-3-indolylmethylene barbituric acid derivatives: Anti-cancer agents that target nucleophosmin 1 (NPM1)” (Bioorg Med Chem, 2015).
Calls of active or inactive are those of the source. No cut-off for these calls is given here.

System: OCI-AML-3
Assay: Anticancer activity against human OCI-AML3 cells expressing mutant NPM1 assessed as apoptosis for 48 hrs by annexin-V and TO-PRO3 staining based flow cytometry
Format: functional, cell-based
Summary of the method: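 OCI-AML3 cells (NPM1c+) in logarithmic growth, passaged 2–3 times weekly. Cells were exposed to the indicated compound concentrations for 48 hr, then stained with annexin V and TO-PRO 3. Percent apoptotic cells was read by flow cytometry. AP50 is the concentration at which 50% of cells undergo apoptosis.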

Compound	Activity
Cc1c(C=C2C(=O)NC(=O)NC2=O)c2ccccc2n1Cc1ccccc1	inactive
COC(=O)c1ccc(Cn2c(C)c(C=C3C(=O)NC(=O)NC3=O)c3ccccc32)cc1	inactive
Cc1c(C=C2C(=O)NC(=O)NC2=O)c2ccccc2n1Cc1ccc(Br)cc1	inactive
